An excerpt weighted towards active compounds, which were near 4.6% of everything screened.
ALR H2O2 inh: blocks human ALR sulfhydryl oxidase activity | P55789 | purified ALR, DTT oxidation, H2O2 HRP-luminol luminescence | inhibition, % (concentration not given with the values) | 3.8% of 290,000 active;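 active = mean replicate inhibition above about 79%, with every replicate also reaching it, limit read from the data; inconclusive = only one of the two criteria met; inactive = mean below limit and not every replicate reaching it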
Target sequence (P55789 whole entry, looked up): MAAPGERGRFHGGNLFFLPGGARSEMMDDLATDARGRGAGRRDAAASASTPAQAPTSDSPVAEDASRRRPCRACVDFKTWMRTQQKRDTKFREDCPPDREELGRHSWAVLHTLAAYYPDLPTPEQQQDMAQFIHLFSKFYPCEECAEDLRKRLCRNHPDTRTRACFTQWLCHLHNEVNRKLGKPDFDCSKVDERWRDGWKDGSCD
DSG3 Ab inh: blocks pemphigus antibody binding to human desmoglein-3 | 0.48% of 310,000 active | binding (percent of control), % at 10 µM | AID 588358 | DSG3-coupled beads, scFv-anti-DSG3-GFP binding, flow cytometry; active compounds read low;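 active = binding more than 3 SD below its plate's average and above zero; inconclusive = below that plate limit but binding exactly zero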;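 note: hits lower antibody fragment binding to DSG3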
NALP1 yeast inh: inhibitors of NALP1 inflammasome in yeast; S. cerevisiae NALP1/ASC/caspase-1 growth, X-gal OD620, 72 h; inhibition, % at 10 µM; 0.61% of 280,000 active; AID 2071; in the data active = inhibition mostly above about 24%, no sharp cut-off; inactive = mostly below about 32%
Arrestin-AP2 inh: human beta-arrestin and AP2 interaction inhibition; FITC-arrestin peptide / GST-AP2 beads, flow cytometry; AP2 beta2 appendage carries R879A mutation; inhibition, % at 10 µM; 0.31% of 340,000 active; AID 504490;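 active = inhibition above a set limit, near 3 SD of compounds lacking own fluorescence, cut at about 54% in these data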;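 note: plate controls were DMSO wells for no effect and 5 µM unlabelled arrestin peptide for full effect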
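Material – AP2 appendage R879A on GSH beads · Buffer or medium – PBS with 0.05% Tween 20 and 0.1% BSA · Probe or stimulus – fluorescein-tagged arrestin peptide at 50 nM final · Incubation – compound with beads 12 min RT, then probe 1 h RT · Detection – high-throughput flow cytometry of beads, ex 488, em 535 nm · Evaluation – percent response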
PolyA inh: blocks polyadenylation in yeast reporter cells | AID 1875 | activity score, % at 12 µM | 0.02% of 300,000 active | S. cerevisiae SKY197-pL101 polyadenylation reporter, beta-gal luminescence; efflux-impaired pdr1/pdr3 knockout yeast; score 100 = 6 SD above DMSO;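 active = lowest replicate activity score at least 50, where 100 means six control SD above control mean; inconclusive = lowest score under 50 but half or more replicates reach 50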;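 note: yeast exposed to compound for 9 h at 30 °C; higher score means more reporter readthrough which indicates perturbed polyadenylation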
NLRP3 yeast inh: inhibitors of NALP3 inflammasome in yeast | Yeast reconstituted NLRP3/ASC/caspase-1, beta-gal luminescence, 24 h | inhibition, % at 10 µM | 0.39% of 330,000 active;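 active = inhibition of 50% or more; inactive = inhibition below 50%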;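 note: plate controls were induced DMSO wells for no effect and uninduced yeast grown without galactose for full effect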
NALP3 yeast conf: NALP3 inhibition confirmation in yeast. shares compounds with NLRP3 yeast inh. yeast expressing human NALP3, luminescence. inhibition, % at 10 µM. 81% of 1,300 active; in the data active = inhibition above about 48%
Casp1 ASC ctr: active in yeast caspase-1-ASC counter-screen for NALP3 inhibitors. shares compounds with NLRP3 yeast inh. yeast expressing Caspase-1-ASC, luminescence counter screen. inhibition, % at 10 µM. 66% of 1,000 active. AID 488784
NALP3 yeast rt: yeast NALP3 inhibition, confirmed on retest | yeast expressing human NALP3, luminescence read-out | shares compounds with NLRP3 yeast inh | inhibition, % at 10 µM | 53% of 1,000 active
Starred values were filed as active, the others as inactive; u = inconclusive; x = no result given. Cut-off read from the data, not from the text of the source, unless noted: active = inhibition above about 50%; inactive = the rest.

SMILES | ALR H2O2 inh | DSG3 Ab inh | NALP1 yeast inh | Arrestin-AP2 inh | PolyA inh | NLRP3 yeast inh | NALP3 yeast conf | Casp1 ASC ctr | NALP3 yeast rt
Cc1ccccc1C(=O)Nc1nnc(-c2ccco2)s1 | 6.7 | 101.0 | 21.9 | -0.7 | 16.0 | 62.1* | 48.9* | 47.9 | 38.3
c1ccc(-c2nnc(-c3ccccn3)nn2)nc1 | -16.4 | 99.0 | x | -27.9 | 13.4 | 11.2 | x | x | x
O=C(Nc1nc(-c2ccc(S(=O)(=O)N3CCCC3)cc2)cs1)c1ccco1 | -9.4 | 91.5 | x | 6.2 | 2.8 | 7.4 | x | x | x
O=c1c2ccccc2nnn1Cc1ccc(Br)cc1 | 0.5 | 104.1 | 14.3 | 9.7 | -18.3 | 50.3* | 65.9* | 56.9* | 58.4*
O=C(c1ccc2c(c1)OCO2)C1CCCN(Cc2c(F)ccc(F)c2F)C1 (stereo unspecified) | -1.3 | x | 12.8 | -4.5 | -9.4 | 25.5 | x | x | x
COc1ccccc1Nc1cc(C)nc2c(C)cccc12 | x | 107.2 | x | x | x | x | x | x | x
CC1CCc2nc3sc4c(c3c(N)c2C1)CCCC4 (stereo unspecified) | 1.3 | 105.7 | 74.1* | -2.4 | -8.2 | 58.7* | -22.5 | x | x
O=C(CSc1nc(-c2ccccc2Cl)ns1)NCc1ccco1 | 8.3 | x | 8.7 | -4.5 | -10.5 | 19.7 | x | x | x
CCOc1ccccc1NC(=O)Cc1coc2ccc(C)cc12 | 0.4 | 127.5 | 5.8 | -9.7 | -13.3 | 63.1* | 75.5* | 65.3* | 54.8*
O=C(c1cc2cc(Cl)ccc2[nH]1)N1CCN(Cc2ccc3c(c2)OCO3)CC1 | -3.1 | 106.5 | 16.3 | -7.4 | 17.1 | -4.9 | x | x | x
CC(CCC(=O)O)C1CCC2C3CC(O)C4CC(O)CC[C@]4(C)C3CCC12C (stereo partly specified) | x | x | x | 16.0 | x | x | x | x | x
O=C(Nc1cccc(Cl)c1)c1cnn2cccnc12 | 3.5 | 101.9 | 3.0 | -4.8 | 12.6 | 53.5* | 78.8* | 43.4 | 56.0*
FC(F)(F)c1cccc(N2CCc3cn[nH]c32)c1 | 43.7 | x | x | -0.1 | -19.9 | 97.0* | 99.2* | 98.8* | 97.4*
NCCc1nnc(SCc2ccccc2Cl)o1 | -9.1 | 95.4 | -9.1 | -16.1 | -29.0 | 72.8* | 73.4* | 70.4* | 71.5*
Cc1ccc(CN2CCN(/N=C/c3ccc(C(=O)O)cc3)CC2)cc1 | 0.9 | 82.4 | 10.0 | -12.5 | 3.3 | 5.7 | x | x | x
C[C@H]1[C@H](C)CC[C@]2(C(=O)O)CC[C@]3(C)C(=CC[C@@H]4[C@@]5(C)CC[C@H](O)C(C)(C)[C@@H]5CC[C@]43C)[C@H]12 | -2.9 | 97.8 | 10.9 | -5.9 | 0.0 | -0.8 | x | x | x
C=CCOc1nc2c(c(=O)n(Cc3ccc(Cl)cc3)c(=O)n2C)n1C | -0.8 | 106.7 | 19.4 | -1.7 | -5.9 | 55.1* | 42.0 | 40.9 | 35.8
C[C@H](CO)N1C[C@H](C)[C@H](CN(C)S(=O)(=O)c2ccc3ccccc3c2)OCc2cnnn2CCCC1=O | x | 111.2 | x | x | x | x | x | x | x
CC(=O)Oc1ccc2occ(C(=O)c3cccs3)c2c1 | 41.3 | 101.0 | -14.1 | 1.1 | -14.4 | 75.2* | 87.5* | 80.8* | 77.2*
CC1CC(C)(C)N(C(=O)CN2C(=O)c3ccccc3C2=O)c2ccccc21 (stereo unspecified) | x | 87.2 | -45.1 | 7.5 | -17.3 | 52.4* | 10.5 | x | x
NS(=O)(=O)c1ccc(CCNC(=O)c2ccc3ccccc3n2)cc1 | 7.9 | 98.3 | -2.0 | -1.8 | 11.6 | -3.8 | x | x | x
COc1ccccc1CN1CCNC(=O)C1CC(=O)N(C)C1CCOCC1 (stereo unspecified) | x | 105.3 | x | x | x | x | x | x | x
CCCOc1ncnc2c1[nH]c1ccccc12 | 2.9 | 101.4 | -2.4 | -1.8 | 2.5 | 73.8* | 87.5* | 81.2* | 75.6*
Cc1ccc(NC(=O)CSc2ncn(-c3ccccc3)n2)cc1C | -3.2 | 110.2 | -8.5 | 14.7 | -4.8 | 43.4 | x | x | x
COC(=O)COc1ccc(-c2ccc(F)cc2)cc1C=O | 39.9 | 80.6 | 21.2 | 7.5 | 19.5 | 55.7* | 55.3* | 57.6* | 27.6
SMILES | ALR H2O2 inh | DSG3 Ab inh | NALP1 yeast inh | Arrestin-AP2 inh | PolyA inh | NLRP3 yeast inh | NALP3 yeast conf | Casp1 ASC ctr | NALP3 yeast rt
COCCCNC(=O)N1c2ccccc2Sc2ccccc21 | 3.3 | 118.5 | 16.9 | 32.8 | -3.2 | -4.8 | x | x | x
CCOc1ccc(-n2c(=S)sc3c(=O)[nH]c(SCC(=O)NC4CCCCC4)nc32)cc1 | x | 109.4 | x | x | x | x | x | x | x
Clc1ccc2c(N/N=C/c3ccccc3Br)ccnc2c1 | -1.4 | 133.0 | 52.1 | -0.2 | -12.5 | 29.7 | x | x | x
c1ccc(Oc2cc(-c3ccccc3)ncn2)cc1 | -2.2 | 112.1 | 0.6 | -2.5 | -16.2 | 52.1* | 46.8 | 70.8* | 54.6*
O=C(C#Cc1ccccc1)NCc1ccccc1F | 4.5 | 116.3 | 15.0 | -1.2 | -7.6 | 32.4 | x | x | x
c1ccc(-c2n[nH]c3ccccc23)cc1 | -0.8 | 106.2 | 22.3* | 3.6 | -5.6 | 65.1* | 85.0* | 70.4* | 63.0*
CCn1ccnc1CN(C)C(=O)C1CCC(=O)N(Cc2cccc(F)c2)C1 (stereo unspecified) | 1.4 | 98.7 | 14.0 | -1.8 | 5.3 | 12.4 | x | x | x
CCN(CC)c1nc(C(N)=O)cc(-c2ccccc2)n1 | -3.0 | 104.2 | 23.8 | 1.9 | -39.4 | 53.1* | 41.0 | 64.7* | 46.7
CC(C)(C)c1nnc(NC(=O)Cc2ccccc2[N+](=O)[O-])s1 | -1.7 | x | 27.8 | 5.0 | 3.1 | -2.4 | x | x | x
CCC(C)(C)NC(=O)CN(Cc1ccco1)C(=O)CCC(=O)Nc1nccs1 | -3.0 | 109.2 | 2.0 | 6.7 | 2.1 | 3.3 | x | x | x
COc1ccccc1N(CC(=O)Nc1cc(S(=O)(=O)N(C)C)ccc1C)S(=O)(=O)c1cccs1 | -0.2 | 92.9 | x | -5.1 | x | 10.1 | x | x | x
CN(CCOc1ccccc1)c1ccc(S(=O)(=O)N2CCCCC2)cn1 | -2.8 | 100.8 | -9.1 | -6.0 | -5.9 | 55.5* | 59.6* | 47.5 | 51.8*
CC(C)c1ccc(C2NC(=O)CCC2[N+](=O)[O-])cc1 (stereo unspecified) | -13.4 | 81.7 | -2.2 | -0.6 | 15.2 | -4.9 | x | x | x
O=C(O)c1cccc(S(=O)(=O)Nc2cccc(S(=O)(=O)Nc3ccc(Br)cc3)c2)c1 | x | 103.2 | x | 10.8 | x | 5.2 | x | x | x
COc1cc(OCC(N)=O)cc(OC)c1OC | 1.9 | 96.6 | 21.4 | 10.7 | -14.2 | 11.5 | x | x | x
Cn1c(-c2ccccc2)cc2c3no[n+]([O-])c3ccc21 | 0.6 | 105.8 | 20.0 | -1.8 | 2.3 | 53.1* | 61.4* | 63.2* | 58.6*
O=C(Cc1ccccc1F)Nc1cccc(S(=O)(=O)N2CCOCC2)c1 | -3.4 | 96.8 | x | 1.3 | x | -0.7 | x | x | x
CCOC(=O)Cc1csc(NC(=O)c2cccc([N+](=O)[O-])c2)n1 | -10.1 | 96.6 | 22.4 | -16.2 | -13.1 | 59.3* | 76.5* | 69.5* | 51.1*
Nn1c(SCc2ccc(Br)cc2)nnc1-c1ccccn1 | -17.6 | 103.1 | 1.0 | 2.8 | 28.1 | 64.6* | 67.2* | 53.9* | 56.1*
